In ChEMBL document CHEMBL4513216, “Probing the Open Global Health Chemical Diversity Library for Multistage-Active Starting Points for Next-Generation Antimalarials” (ACS Infect Dis, 2020):

experiment: Toxicity liver stage against HepG2, at 10uM; type: cell-based; design: test concentration 10 uM, cell line HepG2-A16-CD81EGFP; settings: human, HepG2-A16-CD81EGFP cells; read-out: INHIBITION
Summary of the method: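 Uninfected HepG2-A16-CD81EGFP cells, 3 × 10^3 per well, 1536-well, plated on prespotted compound at 10 μM final, parasite-free screening media added to match infected plates; puromycin 10 μM positive, DMSO 0.5% negative; run in parallel with 48 h PbLuc assay at 37 °C, 5% CO2; viability by CellTiter-Glo luminescence, normalized to controls.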

SMILES | cytotoxicity at 10 µM
CC1CCN(Cc2cc(=O)[nH]c(=O)[nH]2)CC1 | 9.95%
O=C1N[C@@H]2CCN(C(=O)C3CCC3)[C@@H]2C(=O)N1c1ccc(F)cc1 | -6.43%
O=C(c1cc(CC2(NCC3CCCCC3)COC2)no1)N1CCCCC1 | 5.35%
COCC(=O)N[C@H](C)c1onc(-c2ccc(OC)cc2)c1C(=O)O | 4.82%
COCCNc1ccc(-c2noc([C@@H]3CCCN3)n2)cn1 | -1.57%
CO[C@H]1COCCN(C(=O)c2cc(C)oc2C(F)(F)F)C1 | -12.1%
CN1C[C@H](O)C[C@H]1c1nc(-c2ccc(OC(F)(F)F)cc2)no1 | -12.2%
CCOCCNC(=O)c1cccnc1N1CCCC1c1ccccn1 (stereo not given) | 4.65%
CCc1cc(=O)[nH]c2nnc(SCC(=O)NC(C)C)n12 | -6.93%
O=C(c1ccc(Cl)cc1)N1CCc2nc(C(=O)N3CCCC3)sc2CC1 | 8.04%
O=c1[nH]nc(-c2cccs2)c2sc(N3CCOCC3)nc12 | 9.28%
CN(C(=O)Cn1nc(-c2ccc(Br)cc2)ccc1=O)C1CCS(=O)(=O)C1 (stereo not given) | 4.38%
CC(=O)c1nn(-c2ccccc2Cl)c(C)c1C(C)=O | 6.33%
O=C(Cn1nc2c(cc1=O)CCCC2)NC(Cc1ccccc1)C(=O)O (stereo not given) | 2.24%
COCC1c2nnn(CC3CC3)c2CCN1C(=O)c1cccc(F)c1 (stereo not given) | -8.31%
CCOC(=O)c1sc(NC(=O)COC)c(C#N)c1C | 7.61%
O=C(Cn1cc(I)cn1)N1CCCC1 | -0.653%
CN(C)c1nccc(C2CCCCN2Cc2cnn3cccnc23)n1 (stereo not given) | 10.5%
COc1cccc(CN2CCCC2c2cncc(Nc3nncs3)n2)c1 (stereo not given) | 4.73%
Cc1cc(-c2ccc(=O)n(C3CCN(C(=O)C4CCC4)CC3)n2)c(C)o1 | 4.22%
CCN1CCCC1CNCc1cc2cc(C)c(C)cc2[nH]c1=O (stereo not given) | -6.69%
O=C(NCCc1ccc(F)cc1)C1CN(C(=O)Cn2cncn2)C1 | 3.54%

SMILES | cytotoxicity at 10 µM
COC(=O)Cc1cn2cc(C(F)(F)F)ccc2n1 | 9.21%
Cc1cc(CN(C)Cc2ncc(C(C)(C)C)o2)no1 | 2.58%
Cc1cnn(CC2CCN(CC(O)c3ccccc3F)CC2)c1 (stereo not given) | -5.18%
CN1CCOC(C(=O)Nc2nc(-c3ccc(Cl)cc3)n[nH]2)C1 (stereo not given) | -4.34%
CN(C)Cc1nc(C(C)(C)NC(=O)c2nc3ccccc3s2)no1 | 8.61%
Cc1oc(C)c(C(=O)NS(=O)(=O)c2ccc3c(c2)OCCCO3)c1C | 6.08%
Cc1ccc(CNC(=O)NCC(=O)NC(C)(C)C)c(N2CCCC2)c1 | 5.68%
CCS(=O)(=O)CC(C)N(C)C(=O)COc1ccccc1C#N (stereo not given) | -3.51%
Cc1ccc(C(=O)N(Cc2cccc(F)c2)C2CC2)c(=O)[nH]1 | -4.86%
COc1c(F)cc(NC(=O)NCc2nncn2C2CC2)cc1F | -4.7%
Cc1noc(C)c1CNC(=O)N1CCCC(C)CC1 (stereo not given) | -7.31%
COC(=O)c1ccc(CNC(C)(C)c2ccccc2OC)o1 | -0.651%
CC(=O)N(Cc1ccoc1)C1CCCCC1 | -2.86%
CC(C)Oc1ccc(C(O)CNCc2ccccc2C(F)(F)F)cc1 (stereo not given) | -1.71%
CSc1nsc(NC(=O)N(C)Cc2ccc3c(c2)OCO3)n1 | -10.4%
FC(F)Oc1ccc(NCc2nc(C3CC3)no2)c(OC(F)F)c1 | 4.19%
CCOc1ccc(CN2C(=O)CC(C)(C)C2=O)nc1 | -11.9%
CC(C)(C)NC(=O)C1CSCN1C(=O)CCc1ccco1 (stereo not given) | -6.77%
CN1CCN(c2ncccc2CNc2ncccc2C#N)CC1 | 15.4%
Cc1cnn(C2CN(CC(O)c3ccc(F)cc3)C2)c1 (stereo not given) | 11.9%
CC(O)CC(C)(C)CNC(=O)NCc1cccc(-n2ccnc2)c1 (stereo not given) | -3.34%
CN(C)C1CCN(C(=O)NCc2ccccc2Cn2cncn2)CC1 | -8.15%

SMILES | cytotoxicity at 10 µM
CC(C)Cc1noc(CN2CCN(C(=O)c3cccc(F)c3)CC2)n1 | -5.7%
COc1ccc(CNCCc2cc(F)cc3c2OCOC3)cc1O | -9.26%
CCn1nnc2c1C(COC)CN(Cc1ccco1)C2 (stereo not given) | 0.73%
Cc1ccc(CN2C[C@H](OCC3CCN(C)CC3)[C@H]3COC[C@H]32)o1 | 6.19%
O=C(NCC1Cn2nnc(-c3ccccc3)c2CO1)c1ccc[nH]1 (stereo not given) | -1.2%
Cc1cnc(C)c(N2CCC3(CCCN(C4CCOCC4)C3=O)C2)n1 (stereo not given) | -124%
Cc1cc(N2CCC3(CCC(=O)N(CC4CC4)C3)CC2)ncn1 | -7.8%
Cc1cc(C(=O)N(C)Cc2ccoc2)c(NC(=O)C(C)(C)C)s1 | 12.1%
Cc1ccc(C)c(NC(=O)N2C[C@H](N(C)C)C[C@H]2CO)c1 | -0.861%
COCc1c(C(=O)N2CCCC(N(C)Cc3ccccc3)C2)noc1C (stereo not given) | -16.8%
CCn1c(N)nc2cc(C(=O)N3CCN(CC(F)(F)F)CC3)cnc21 | -2.03%
COc1ccccc1N1CCN(C(=O)CCc2nncn2C)C(C)C1 (stereo not given) | 16%
CCCn1cc(C(=O)N2CCCC(c3nccn3CCOC)C2)c(C)n1 (stereo not given) | 0.00455%
Cc1ncsc1CCC(=O)NCc1cc2n(n1)CCNC2 | -3.78%
CC(C)S(=O)(=O)N1CCOC(CCc2ccccc2)C1 (stereo not given) | -4.53%
O=c1cc(N2CCCCC2)cnn1CC(O)C(F)(F)F (stereo not given) | 12.3%
O=C1CC2(CCCC2)CC(=O)N1CCn1cnnc1 | -0.54%
COc1ccc(-c2ncc(-c3nccn3CCN(C)C)cn2)cc1 | 1.44%
CN1CC2(CCN(C(=O)c3cn4cccnc4n3)CC2)CC1=O | -7.72%
Cc1cc(C2CCCN2Cc2cccc(C(=O)Nc3nccs3)c2)no1 (stereo not given) | -4.12%
CN1CSC[C@H]1C(=O)N1CCN(Cc2cccc(Cl)c2)CC1 | -4.28%
CC(C)CN1CC2(CCN(C(=O)C(O)c3cccc(Cl)c3)CC2)CC1=O (stereo not given) | -1.45%

SMILES | cytotoxicity at 10 µM
CN(Cc1ncc[nH]1)CC1CCOc2ccccc2C1 (stereo not given) | -1.93%
CN(Cc1cccc(-n2cccn2)c1)Cc1cccs1 | -7.54%
COC[C@@H]1CCCN1C(=O)c1cc(-c2ccc(OC)cc2)n[nH]1 | 13.2%
O=C(c1cnc(O)cn1)N1CCC(CN2CCOCC2)CC1 | 9.49%
COc1cccc(-c2cccc(-c3ccn(CC4COCCO4)n3)c2)n1 (stereo not given) | -3.81%
CCc1nc(C)c(CC(=O)N2CCC3(CC2)OCCCC3OC)c(=O)[nH]1 (stereo not given) | -0.506%
COc1cncc(-n2nc(C)c(CC(C)=O)c2C)c1 | -12.8%
O=C(c1ccc(C2CCCN2C(=O)c2cscn2)s1)N1CCSCC1 (stereo not given) | -4.31%
CN(Cc1cc2n(n1)CCCNC2)Cc1cc(-c2ccncc2)no1 | 3.67%
CNC(=O)CNC(=O)CC1C(=O)NCCN1Cc1ccccc1C (stereo not given) | -2.88%
COc1ccc(-c2nc(CN(C)Cc3nncn3C)c(C)o2)c(C)c1C | -8.87%
O=C(CN1CCOCS1(=O)=O)NCCc1ccc(Cl)cc1 | -5.14%
CC(C)CN1CCN(Cc2nc3ccccc3[nH]2)[C@H]2CS(=O)(=O)C[C@H]21 | 14.4%
COC(=O)c1ccc2ccn(CC3CCCO3)c(=O)c2c1 (stereo not given) | -15.8%
COC1CCCN(C(=O)Nc2nc(C)n(C)n2)C1 (stereo not given) | 16.3%
CCc1noc(-c2cccc(C(=O)O)c2)n1 | -8.24%
COc1c(C)cnc(CN2CCC(N(C)C(=O)C(C)OC)CC2)c1C (stereo not given) | -11.3%
Cc1[nH]ncc1CCCNC(=O)N1CCCC(c2nncn2C)C1 (stereo not given) | -7.58%
CC(NC(=O)CSCC#N)c1cccc(Cl)c1 (stereo not given) | -3.06%
CCN1CCN(C(=O)NCc2cc[nH]n2)CC1 | -12.7%
Cc1nc(C)c(C(=O)NCCNC(=O)Cc2ccc(F)cc2)s1 | -5.68%
CC(C)n1cc(CN2CCCN(C(=O)C3CCOC3)CC2)cn1 (stereo not given) | -8.45%

SMILES | cytotoxicity at 10 µM
CC(C)N(C(=O)CN(C)C1CCc2ccccc21)C(C)C (stereo not given) | -9.3%
N#Cc1ccccc1N1CCCN(C(=O)CCc2cccs2)CC1 | -1.27%
Cc1nc(C(C)C)sc1C(=O)NCCNc1ncccc1C#N | -2.55%
CCn1nc2c(cc1=O)CN(CC(=O)Nc1nnc(C)s1)CC2 | -18.2%
COc1ccc(C(C)NC(=O)Cn2ccc(=O)n(C)c2=O)cc1F (stereo not given) | -3.17%
c1cnnc(N2CCCC2CNCc2noc(C3CC3)n2)c1 (stereo not given) | -7.45%
Cc1nn(C)c(N2CCOCC2)c1CNCc1ccoc1C | -8.76%
CCn1cc(NC(=O)NCC(O)c2ccccc2)cn1 (stereo not given) | -1.14%
CCOC(=O)CSc1nnc([C@@H](N)C(C)CC)o1 (stereo not given in full) | 2%
CN(C(=O)c1ncn2c1CN(C)S(=O)(=O)c1ccccc1-2)C1CC1 | -131%
CNC(=O)[C@H]1C[C@@H]2CCN(Cc3ccncc3)C[C@H]2O1 | 10.3%
O=C(NCc1ccco1)[C@H]1CC[C@@H]2[C@@H](CCN2Cc2nccs2)O1 | 2.67%
O=C1N(c2cccnc2)CCC12CCCN(Cc1ccoc1)C2 (stereo not given) | -1.6%
CCN(CC)CC1CN(Cc2ccc(C)s2)Cc2nccn2C1 (stereo not given) | 2.32%
O=C(NCc1cnc2n1CCN(CC1CC1)C2)C1CC1 | 5.06%
Fc1ccc(CN2CCO[C@H]3[C@H](OCC4CC4)CC[C@@H]32)cc1 | -5.34%
CCCC(=O)N1C[C@@H]2CCN(c3cnccn3)C[C@@H]2C1 | -1.48%
Cc1cnc(N2CCOC3(CCCN(CC(=O)N(C)C)C3)C2)nc1 (stereo not given) | 8.67%
Cc1cc(CN2C[C@@H]3CN(C(=O)c4ccsc4)CCO[C@@H]3C2)no1 | -131%
c1cnc(NC[C@@H]2CCC[C@@H]3CN(Cc4csnn4)C[C@@H]32)nc1 | -126%
c1ccc(-c2cnc3n2CCNC32CCNCC2)cc1 | -2.2%
Cc1ccc(NCc2cncc3c2CCN(Cc2ccccn2)C3)nn1 | -6.4%
